Experimental data from different studies.
Protocols differ between the studies behind these lines. pIC50, pKd, pKi: −log10 of the molar value.
FABP4: Fatty acid-binding protein, adipocyte (FABP4, Homo sapiens, UniProt P15090)
AKT1: RAC-alpha serine/threonine-protein kinase (AKT1, Homo sapiens, UniProt P31749)
CDK9 with cyclin T1: Cyclin-dependent kinase 9, with cyclin T1 (CDK9, Homo sapiens, UniProt P50750)

O=S(=O)(O)c1cccc2cccc(Nc3ccccc3)c12 — pKd (FABP4; binding, fluorescence): 6.29
CCOc1ccc(C(=O)CC(SCc2cccc(Br)c2)C(=O)O)cc1 (stereo not drawn) — pKi (AKT1; ligand displacement, FP): 4.23
CCCCCCCCCCCC(=O)O — pKi (FABP4; ligand displacement, fluorescence): 6.08
CCOc1ccc(C(=O)CC(SCc2ccc(OC)cc2)C(=O)O)cc1 (stereo not drawn) — pKi (AKT1; ligand displacement, FP): 3.25
Cc1cc(-c2ccnc3[nH]cc(F)c23)cc(F)c1[C@@]1(O)[C@H](C)CN(C(=O)CN)C[C@@H]1C — pKd (AKT1; cell-free assay, TR-FRET): 6.61
CCOc1ccc(C(=O)CC(SCc2ccc(Cl)cc2)C(=O)OC)cc1 (stereo not drawn) — pKi (AKT1; ligand displacement, FP): 3.28
CN1CCN(c2cc(=O)c3ccc(Nc4ncc5cc(C(=O)N(C)C)n(C6CCCC6)c5n4)cc3o2)CC1 — pIC50 (CDK9 with cyclin T1; enzyme activity, inhibitor, radiometric): 8.92
CCOC(=O)c1cc(-c2ccc(OCC)cc2)oc1-c1ccc(Cl)cc1 — pKi (AKT1; ligand displacement, FP): < 4.00
CCCCCCCCC(=O)O — pKi (FABP4; ligand displacement, fluorescence): 4.91
CCOc1ccc(C(=O)CC(SCc2ccccc2)C(=O)O)cc1 (stereo not drawn) — pKi (AKT1; ligand displacement, FP): 3.58
CCCCCCC(=O)O — pKi (FABP4; ligand displacement, fluorescence): 3.84
CC(C)(C)Cc1ccc(O)c(O)c1 — pKd (Peroxiredoxin-5, mitochondrial (PRDX5, Homo sapiens, UniProt P30044); binding, NMR): 4.70
CN(C)C(=O)c1cc2cnc(Nc3cncc(-c4cccc5c(=O)cc(N6CCOCC6)oc45)c3)nc2n1C1CCCC1 — pIC50 (CDK9 with cyclin T1; enzyme activity, inhibitor, radiometric): 8.10
O=C(O)C(F)(F)C(F)(F)C(F)(F)C(F)(F)F — pKi (FABP4; ligand displacement, fluorescence): 3.48
CN(C)C(=O)c1cc2cnc(Nc3cccc(-c4cccc5c(=O)cc(N6CCOCC6)oc45)c3)nc2n1C1CCCC1 — pIC50 (CDK9 with cyclin T1; enzyme activity, inhibitor, radiometric): < 5.00
CN(C)C(=O)c1cc2cnc(Nc3ccc(C(=O)NCCCCCCOc4cccc5c4C(=O)N(C4CCC(=O)NC4=O)C5=O)cc3)nc2n1C1CCCC1 (stereo not drawn) — pKd (Cyclin-dependent kinase 9 (CDK9, Homo sapiens, UniProt P50750); binding, competition with immobilised ligand): > 6.70
CCOc1ccc(C(=O)CC(SCc2ccc(Cl)cc2)C(=O)O)cc1 (stereo not drawn) — pKi (AKT1; ligand displacement, FP): 4.02
COc1ccc(-c2coc3cc(O)ccc3c2=O)cc1O — pKi (Cytochrome P450 2C9 (CYP2C9, Homo sapiens, UniProt P11712); enzyme activity, inhibitor; human, liver microsomes; 15 min): 4.59
OC1(c2ccc(-c3ccnc4[nH]cc(F)c34)cc2)CNC1 — pIC50 (AKT1; target engagement in cells, BRET): 4.64
CCOc1ccc(C(=O)CC(SCc2ccc(Br)cc2)C(=O)O)cc1 (stereo not drawn) — pKi (AKT1; ligand displacement, FP): 3.55
O=C(O)C(F)(F)C(F)(F)C(F)(F)C(F)(F)C(F)(F)C(F)(F)C(F)(F)C(F)(F)C(F)(F)C(F)(F)C(F)(F)C(F)(F)F — pKi (FABP4; ligand displacement, fluorescence): 6.12
CN(C)C(=O)c1cc2cnc(Nc3ccc(-c4cccc5c(=O)cc(N6CCOCC6)oc45)cc3)nc2n1C1CCCC1 — pIC50 (CDK9 with cyclin T1; enzyme activity, inhibitor, radiometric): 8.00
CCCCCCCCCCCCC(=O)O — pKi (FABP4; ligand displacement, fluorescence): 5.88
Cc1cc(-c2ccnc3[nH]cc(F)c23)cc(F)c1[C@@]1(O)[C@H](C)CN(C2CCS(=O)(=O)CC2)C[C@@H]1C — pKd (AKT1; cell-free assay, TR-FRET): 6.14
